Compound activity as filed in PubChem BioAssay.
NR2E3 ag-1 – inhibitors of NR2E3-RetCOR corepressor binding, primary screen, NR2E3 agonist project, biochemical, TR-FRET, GST-NR2E3, biotin-RetCOR. Photoreceptor-specific nuclear receptor (Homo sapiens), Q9Y5X4. 1536-well. inhibition of corepressor binding, % at 4.78 µM. hit rate 0.12% among 320,000. AID 2300, 2010;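 active = percent inhibition above the cutoff of mean plus 3 SD of all tested compounds, set per screening campaign, cut at about 20% in these data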;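 note: 0% = DMSO wells and 100% = biotin wells as full block of FRET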
Target sequence (Q9Y5X4 whole entry, looked up): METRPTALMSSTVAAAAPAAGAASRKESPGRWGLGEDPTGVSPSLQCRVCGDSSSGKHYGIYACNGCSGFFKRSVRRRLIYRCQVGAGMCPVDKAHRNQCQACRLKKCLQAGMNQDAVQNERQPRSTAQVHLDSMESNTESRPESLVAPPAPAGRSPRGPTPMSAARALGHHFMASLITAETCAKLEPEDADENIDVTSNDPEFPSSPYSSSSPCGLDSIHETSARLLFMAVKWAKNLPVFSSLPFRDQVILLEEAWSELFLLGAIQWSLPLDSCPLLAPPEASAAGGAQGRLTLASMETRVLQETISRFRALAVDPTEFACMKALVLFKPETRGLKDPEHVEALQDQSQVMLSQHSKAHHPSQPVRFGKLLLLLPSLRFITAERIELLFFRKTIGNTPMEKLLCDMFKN
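Test system: GST-NR2E3 and biotin-RetCOR proteins | Quantity: 1.35 nM GST-tagged NR2E3 final | Medium: Tris pH 7.5 | Also added: 7 nM biotin-RetCOR | Dosing: Compound at 4.8 µM, single dose | Timing: 5 h at 4 °C | Detection: Time-resolved FRET | Read-out basis: Percent inhibition | Benchmarks: Biotin wells as high control, 0.6% DMSO wells as low control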
HIF act – HIF pathway transcriptional activators, primary screen, cell-based, U2OS HRE-luciferase, luminescence | U2OS HRE-luciferase reporter; normalized: DMSO 0%, desferrioxamine 100% | activation, % at 7.5 µM (by protocol) | hit rate 0.32% among 300,000 | AID 1910, 2009;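 active = mean activation of at least 10% of the iron chelator positive control signal, with at least half of replicates also reaching 10%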
NR2E3 ag-2 – NR2E3 agonists in two-hybrid cells, primary screen, cell-based, luminescence, CHO-S, Gal4-NCOR/VP16-NR2E3; luciferase; inhibition of corepressor binding, % at 3.98 µM; hit rate 0.35% among 360,000; AID 602229, 2012;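 active = inhibition above the mean of all tested compounds plus 3 SD, cut at about 70% in these data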;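 note: 0% = DMSO with NR2E3 transfected cells and 100% = cells lacking NR2E3 construct; higher means lower luciferase signal from less NR2E3 corepressor binding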
EBV LMP1 NFkB – EBV LMP1-driven NF-kappaB luciferase reporter inhibitors, primary screen, cell-based, luminescence, single point; hit rate 0.69% among 350,000; inhibition, % at 12.5 µM; LMP1-induced NF-kappaB luciferase reporter cells; in the data active = inhibition above about 41%;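 note: 0% = neutral control wells and 100% = reference inhibitor control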
TROY NFkB inh – inhibitors of TROY-driven NF-kB signaling, primary screen, Q293 LMP1-TROYcd cells, NF-kB luciferase, uHTS | Q293 LMP1-TROYcd NF-kB luciferase reporter, 4 h | hit rate 0.98% among 360,000 | inhibition, % at 10 µM;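 active = compounds whose plate-normalised and pattern-corrected inhibition of the luciferase reporter signal at the single screening dose is 50% or more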
Starred values were filed as active, the others as inactive; · = no result given. An excerpt weighted towards active compounds, which were near 2% of everything screened.

SMILES	NR2E3 ag-1	HIF act	NR2E3 ag-2	EBV LMP1 NFkB	TROY NFkB inh
Cc1ccc(Cc2c(C)c(C#N)c3[nH]c4ccccc4n3c2=O)cc1	1	0	-19	7	60*
Cc1cc(Br)cn2c(Cc3cccc(F)c3)c(C3CCCCC3)nc12	·	·	-30	·	14
CCN=C1S/C(=C\c2cc(OCC)c(O)cc2Br)C(=O)N1CC	-3	1	4	54*	29
O=C1COc2ccc(C(=O)COC(=O)Cc3ccc(F)cc3)cc2N1	2	1	-11	0	-25
Cc1cccc(C)c1NC(=O)c1nc(S(=O)(=O)Cc2ccccc2)ncc1Cl	2	-3	-49	44*	53*
CN(C)/N=C/C=C1\CCC/C(=C/c2cccs2)C1=O	2	10*	-118	-46	-2
CC(C)C(=O)NC(c1cccc([N+](=O)[O-])c1)c1c(O)ccc2ccccc12 (configuration not stated)	2	0	-59	-23	51*
CCOC(=O)c1cnc(Nc2nc3ccccc3o2)nc1C	1	-2	-95	65*	56*
COc1cc(CNC23CC4CC(CC(C4)C2)C3)ccc1OCc1ccccc1	2	0	6	-43	-4
Cc1nnc(NC(=O)CSc2nnc(Cc3cccn3C)n2CCc2ccccc2)s1	-1	0	3	66*	4
Cc1cc(NC(=O)c2cccs2)ncc1NC(=O)C(C)(C)C	3	0	-130	-4	51*
CC(=O)/C(N=Nc1cc2c(c([N+](=O)[O-])c1C)C(C)(C)CC2(C)C)=C(\C)O	3	0	-1	·	81*
CCOC(=O)C1CN(S(=O)(=O)c2ccc(C)cc2)c2ccccc2O1 (configuration not stated)	6	0	7	0	4
CCc1ccc(/C=C2\SC(=S)N(CCCC(=O)NC3=NCCS3)C2=O)cc1	·	·	29	46*	77*
O=[N+]([O-])c1ccc(O)c(N=Cc2sc3ccccc3c2O)c1	-4	0	12	-20	76*
COc1ccccc1C(=O)NC(=S)Nc1ccccc1N1CCCC1	1	1	-12	0	78*
O=S1(=O)CCOCCCN1Cc1ccccc1	-4	-1	-3	-4	3
CCCc1nc2nc(C)c(NS(=O)(=O)c3ccc(C4CCCCC4)cc3)c(=O)n2[nH]1	3	-1	-21	1	3
COc1ccc(C)cc1NC(=O)N1CCCc2ccccc21	0	0	13	-4	70*
COc1ccc(C(=O)N/N=C/c2cccc3cccnc23)cc1	-2	12*	-7	3	·
Cc1ccc(S(=O)(=O)N(C)C[C@@H]2Oc3c(NC(=O)C4CC4)cccc3C(=O)N([C@@H](C)CO)C[C@@H]2C)cc1	·	·	-1	-3	8
CN(c1ncnc(N)c1[N+](=O)[O-])C1CCS(=O)(=O)C1 (configuration not stated)	0	3	-32	16	25
CC(C)(C)OC(=O)C[C@H]1C/C=C\C[C@@H](CC(=O)N[C@H](CO)Cc2ccccc2)C(=O)N2CCC[C@H]2COC1=O	·	·	-49	3	12
CCOC(=O)c1c(NC(=O)c2nn(CC)cc2Br)sc2c1CCCCC2	-2	0	-6	25	-18
CC1CCN(c2ncnc3c2cnn3-c2ccccc2)CC1	1	2	-128	-34	14
SMILES	NR2E3 ag-1	HIF act	NR2E3 ag-2	EBV LMP1 NFkB	TROY NFkB inh
Cc1coc2c1C(=O)C(=O)c1c-2ccc2c1CCCC2(C)C	-1	0	-14	-4	37
O=C1/C(=C\c2ccccn2)SC(=S)N1c1ccc(S(=O)(=O)Nc2nccs2)cc1	-3	0	-33	1	-2
CCc1nnc(NC(=O)c2ccc(S(=O)(=O)N3CCc4ccccc4C3)cc2)s1	3	0	-18	2	5
Cc1ccc(Cl)cc1N1CCN(C(=O)CSc2nnc3n2C(C)(C)Cc2ccccc2-3)CC1	0	0	87*	10	72*
C[C@H](NC(=O)c1nc[nH]c1C(=O)NC[C@@H](C)O)c1ccccc1	·	·	-11	5	-4
CCN1CCC[C@H]1CNCCCn1cnc2c(SC)ncnc21	·	·	-20	-1	1
Oc1ccc(C=Nc2cccc3ccccc23)c(O)c1	-3	-1	-34	-9	53*
Cc1ccccc1NC(=O)CSc1nnc(-c2ccccc2)n1-c1ccccc1	7	0	0	0	56*
Cc1ccc(N2CC(=O)N(NC(=O)Nc3ccc(Cl)c(Cl)c3)CC2=O)cc1	-1	0	-2	1	16
COc1cc2[nH]c(C(=O)Nc3ccc4c(c3)OCCO4)cc2c(OC)c1OC	0	3	-10	19	56*
COc1cccc(-c2cnc3c(NC(C)=O)cc(-c4ccc(OC)c(OC)c4)cn23)c1	·	·	-6	·	-6
O=C1c2cccc3cc([N+](=O)[O-])cc(c23)C(=O)N1CCN1CCCC1	·	-1	-45	74*	-27
CCOC(=O)c1c(C)[nH]c(C(=O)COC(=O)CNC(=O)C2CCCCC2)c1C	-1	1	1	-1	69*
COc1ccc(OC(=O)N2CCOCC2)cc1	-2	-1	-21	-9	-17
CC(C)c1cc(C(=O)N2CCN(C(c3ccccc3)c3ccccc3)CC2)no1	-1	0	-14	-5	60*
Nc1ccn([C@@H]2O[C@H](C(=O)N3CCCN(Cc4cccs4)CC3)[C@@H](O)[C@H]2O)c(=O)n1	·	·	14	·	0
O=C(C1=C(O)C(=O)N(CCN2CCOCC2)C1c1ccc(Br)cc1)c1cc2ccccc2o1 (configuration not stated)	18	-1	13	-11	-4
O=C(CC[C@H]1O[C@@H](n2ccc(=O)[nH]c2=O)[C@H](O)[C@@H]1O)NCc1ccco1	·	·	8	·	-14
c1ccc(Nc2ncnc3sc4c(c23)CCC4)cc1	2	0	10	-5	-3
COc1cccc(/C=N/Nc2nc3ccccc3[nH]2)c1O	-1	11*	25	83*	-17
CC(C)c1nc2sc3c(=O)[nH]c(=S)[nH]c3c2c2c1CCC2	·	-1	·	·	·
O=C(Nc1ccccc1)C1=C[C@@H](C2CCCCC2)C[C@@H](OCCCCO)O1	-3	0	10	4	67*
